Bioassay records (PubChem BioAssay)
Only some compounds are listed: those with a hit (about 2.9% of all), similar ones and a draw of the others.
INS-1E GSIS act: GLuc luminescence reporter in INS-1E cells, primary screen for activators of glucose-dependent secretion of insulin | INS-1E GLuc reporter insulin secretion, 2-3 h | 370,000 tested, 0.61% active | activation, % at 16.6 µM | AID 743287, 2014;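 active = lowest replicate activation of at least 40%, so every replicate reaches that level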
PAX8 inh HTS: inhibitors of PAX8-driven TPO luciferase reporter, primary screen, RMG-I cells, single concentration | SteadyGlo, 24 h | inhibition, % at 12.6 µM | 360,000 tested, 1.2% active;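 active = mean replicate inhibition at least 60% with every replicate also reaching 60%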;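 also: luciferase light reporting Pax8 driven TPO promoter activity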
Env fusion inh: inhibitors of HIV-1 Env-driven cell-cell fusion, primary screen, HeLa-JRFL effector, CEM21 target cells, luciferase. 360,000 tested, 1.1% active. AID 651610, 2012. inhibition, % at 12.3 µM;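 active = mean replicate inhibition score of at least 50 and every replicate individually at or above 50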
CDK5 p35 inh: inhibitors of human CDK5/p35 kinase, primary screen, biochemical, single concentration. Recombinant CDK5/p35, ADP-Glo luminescence, 60 min. 330,000 tested, 0.01% active. inhibition, % at 10 µM;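 active = highest replicate inhibition of at least 50% and at least 75% of replicates reaching 50%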
Cneo AK release: Cryptococcus neoformans cell lysis inducers, primary screen, AK release luminescence, single concentration | C. neoformans lysis, adenylate kinase release luminescence, 4 h; normalised: neutral wells 0, clomiphene wells 100 | lysis activity, % at 15 µM | 360,000 tested, 0.2% active | AID 651654, 2012;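 active = mean lysis activity across replicates of at least 80%, whatever share of replicates individually reach that level; inactive = mean lysis activity below 80%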
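Assay system: Cryptococcus neoformans yeast cells / Dosing: single-point compound dose / Timing: 4 h at 37 °C static, read 1 h later / Measured by: luminescence of released adenylate kinase using an AK detection reagent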
dFosB act-1: activators of delta FosB homodimer, primary screen, biochemical, fluorescence polarization, TAMRA-CDK5 oligo, single point; Protein FosB (Mus musculus), P13346; purified delta FosB; percent of positive-control signal above neutral wells; activation, % at 25 µM; 340,000 tested, 0.99% active; AID 493131, 2011;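 active = mean activation above about 17%, with every replicate also reaching it, limit read from the data, passing the limit was not always enough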
Target sequence (P13346 whole entry, looked up): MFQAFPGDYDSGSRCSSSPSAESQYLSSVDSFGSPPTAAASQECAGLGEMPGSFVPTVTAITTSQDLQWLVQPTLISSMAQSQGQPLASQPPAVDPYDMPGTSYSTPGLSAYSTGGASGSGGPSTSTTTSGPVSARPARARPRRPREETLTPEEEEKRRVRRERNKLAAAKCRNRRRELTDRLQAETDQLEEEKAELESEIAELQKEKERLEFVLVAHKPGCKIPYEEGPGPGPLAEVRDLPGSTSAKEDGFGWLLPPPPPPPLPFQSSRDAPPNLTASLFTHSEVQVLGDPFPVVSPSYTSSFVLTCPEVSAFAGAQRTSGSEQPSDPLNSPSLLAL
dFosB act-2: activators of mouse delta FosB DNA binding, confirmation, biochemical, fluorescence polarization, TAMRA-CDK5 oligo, cherry-picked samples; shares compounds with dFosB act-1; purified delta FosB; normalised: neutral wells 0, positive control 100; activation, % at 24.9 µM; 2,400 tested, under 10 active; AID 588690, 2011;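 active = highest replicate activation at or above 34% and every replicate reaching that threshold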;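 also: higher polarization means more probe DNA bound by delta FosB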
Each line names hits and unclear results; the compound was inactive in the other large screens (follow-up assays come after a bar, where shown).

CC(=O)N1CCN(C2=Nc3cccc4cccc2c34)CC1	dFosB act-1 17 (no result: INS-1E GSIS act, PAX8 inh HTS) | dFosB act-2 inactive
O=C(CCc1nc2ccccc2c(=O)[nH]1)NCCN1C(=O)S/C(=C\c2ccccc2Cl)C1=O	none
O=C(/C=C/c1ccccc1)NC(=S)Nc1ccccc1C(=O)NC1CCCCC1	dFosB act-1 39 (no result: INS-1E GSIS act, PAX8 inh HTS, Env fusion inh) | dFosB act-2 inactive
O=S(=O)(c1ccc(Cl)cc1)N1CCc2ccccc21	dFosB act-1 18 | dFosB act-2 inactive
COc1ccc(S(=O)(=O)N2CCCCN3[C@H](CO)[C@@H](c4ccc(C#CCC(C)C)cc4)[C@H]3C2)cc1	none (no result: Env fusion inh, CDK5 p35 inh, dFosB act-1)
C[C@@H]1CCCCO[C@H](CN(C)Cc2ccc(C(F)(F)F)cc2)[C@H](C)CN([C@@H](C)CO)C(=O)c2cc(NC(=O)C3CCCCC3)ccc2O1	none (no result: CDK5 p35 inh, dFosB act-1)
C[C@@H]1CN([C@@H](C)CO)C(=O)c2cc(NC(=O)Nc3ccc(C(F)(F)F)cc3)ccc2O[C@@H](C)CCCCO[C@H]1CN(C)S(=O)(=O)c1ccccc1	none (no result: CDK5 p35 inh, dFosB act-1)
N#C[C@@H]1[C@H](c2ccc(C#CC3CCCCC3)cc2)[C@@H](CO)N1C(=O)Cc1ccccn1	none (no result: CDK5 p35 inh, dFosB act-1)
CNC[C@@H]1Oc2ccc(NC(=O)CCN3CCOCC3)cc2C(=O)N([C@H](C)CO)C[C@@H]1C	none (no result: CDK5 p35 inh, dFosB act-1)
Cc1ccc(NC(=O)Cn2cnc3c(nnn3Cc3ccc(F)cc3)c2=O)cc1	dFosB act-1 23 (no result: Cneo AK release) | dFosB act-2 inactive
CCC(=O)NC[C@@H]1[C@H](c2ccc(-c3ccccc3)cc2)[C@@H](CO)N1C(=O)C1CC1	none (no result: Env fusion inh, CDK5 p35 inh, dFosB act-1)
O=C(NC(=S)Nc1nc(-c2cccc([N+](=O)[O-])c2)cs1)c1ccccc1Cl	dFosB act-1 88 (no result: Cneo AK release) | dFosB act-2 inactive
COc1ccc(-c2nsc3c(N4CCCCC4C)ncnc23)cc1 (stereo not given)	PAX8 inh HTS inconclusive (no result: Cneo AK release)
NNc1nc(Nc2ccccc2)nc(Nc2ccccc2)n1	dFosB act-1 46 | dFosB act-2 inactive
CN(C)CCN(C(=O)c1ccc(S(=O)(=O)N(C)c2ccccc2)cc1)c1nc2ccc(Cl)cc2s1	dFosB act-1 28.1 (no result: INS-1E GSIS act) | dFosB act-2 inactive
Cc1cccc(C)c1NC(=O)c1cc2c(=O)c3ccccc3oc2nc1C(F)(F)F	dFosB act-1 49.8 (no result: INS-1E GSIS act, PAX8 inh HTS) | dFosB act-2 inactive
CCCN(C)C[C@@H]1OCCCC[C@@H](C)Oc2ccc(NC(=O)NC(C)C)cc2C(=O)N([C@@H](C)CO)C[C@@H]1C	none (no result: CDK5 p35 inh, dFosB act-1)
CS(=O)(=O)Nc1ccc2c(c1)[C@@H]1C[C@H](CC(=O)N3CCc4ccccc4C3)O[C@@H](CO)[C@@H]1O2	none (no result: CDK5 p35 inh, dFosB act-1)
COc1ccc(N2CCc3c(C)nc4c(OC)cc(OC)cc4c32)cc1	dFosB act-1 38 (no result: Cneo AK release) | dFosB act-2 inactive
COc1ccc(NC(=O)c2ccc(NC(=O)CCS(=O)(=O)c3cccs3)cc2)cc1	dFosB act-1 30 | dFosB act-2 inactive
COc1ccc(C(=O)CCC(=O)Nc2cccc(Cl)c2)cc1	none
COc1ccccc1C#Cc1cnc2c(c1)C(=O)N([C@@H](C)CO)C[C@H](C)[C@@H](CN(C)C(=O)CN(C)C)O2	none (no result: PAX8 inh HTS, CDK5 p35 inh, dFosB act-1)
CCCCn1c(SCC(=O)c2ccc(OC)c(OC)c2)nc2cc(S(N)(=O)=O)ccc21	dFosB act-1 23 (no result: PAX8 inh HTS, Cneo AK release) | dFosB act-2 inactive
CN(NC(=O)c1ccc(Cl)cc1)c1nc(-c2ccccc2)nnc1C(F)(F)F	dFosB act-1 31.9 (no result: INS-1E GSIS act, PAX8 inh HTS, Env fusion inh) | dFosB act-2 inactive
COc1ccc(NC(=O)N(C)C[C@@H]2Oc3ccc(NC(=O)Nc4ccc5c(c4)OCO5)cc3CC(=O)N([C@@H](C)CO)C[C@@H]2C)cc1	none (no result: CDK5 p35 inh, dFosB act-1)
CC(C)NC(=O)Nc1ccc2c(c1)CC(=O)N([C@H](C)CO)C[C@H](C)[C@@H](CN(C)C(=O)Nc1ccc(C(F)(F)F)cc1)O2	none (no result: Env fusion inh, CDK5 p35 inh, dFosB act-1)
CCOC(=O)N1CCN(C2=Nc3cccc4cccc2c34)CC1	dFosB act-1 22 (no result: INS-1E GSIS act, PAX8 inh HTS, Env fusion inh) | dFosB act-2 inactive
C[C@@H]1CN([C@H](C)CO)C(=O)c2cc(NC(=O)Cc3ccccc3)ccc2O[C@@H](C)CCCCO[C@H]1CN(C)Cc1ccccc1	none (no result: CDK5 p35 inh, dFosB act-1)
CCOc1cccc(-c2cc(C(=O)N/N=C/c3ccc(OC)c(CN4CCOCC4)c3)c3ccccc3n2)c1	dFosB act-1 39 (no result: Cneo AK release) | dFosB act-2 inactive
O=C(CCCCCn1c(=S)[nH]c2ccccc2c1=O)NCc1ccc2c(c1)OCO2	dFosB act-1 44 (no result: INS-1E GSIS act, PAX8 inh HTS) | dFosB act-2 inactive
C[C@H]1CN([C@@H](C)CO)C(=O)c2cccc(NS(=O)(=O)c3ccccc3)c2O[C@@H]1CN(C)Cc1ccc2c(c1)OCO2	none (no result: Env fusion inh, CDK5 p35 inh, dFosB act-1)
C[C@@H]1CCCCO[C@H](CN(C)Cc2ccc3c(c2)OCO3)[C@@H](C)CN([C@@H](C)CO)C(=O)c2cc(NC(=O)Nc3ccccc3)ccc2O1	none (no result: CDK5 p35 inh, dFosB act-1)
COc1cc(NC(=O)c2ccc(Cl)cc2Cl)ccc1-c1cc2ccccc2oc1=O	dFosB act-1 23.9 (no result: PAX8 inh HTS) | dFosB act-2 inactive
COc1ccccc1/C=N/NC(=O)c1cccc2ccccc12	dFosB act-1 37 | dFosB act-2 inactive
COc1ccc(CN(C)C[C@H]2OCCCC[C@H](C)Oc3ccc(NC(=O)NC4CCCCC4)cc3C(=O)N([C@@H](C)CO)C[C@H]2C)cc1	none (no result: PAX8 inh HTS, CDK5 p35 inh, dFosB act-1)
COc1ccc(S(=O)(=O)N(C)C[C@@H]2Oc3ccc(NS(=O)(=O)c4ccc(Cl)cc4)cc3C(=O)N([C@@H](C)CO)C[C@@H]2C)cc1	none (no result: PAX8 inh HTS, Env fusion inh, CDK5 p35 inh, dFosB act-1)
Cc1cc2ccccc2cc1C(=O)c1ccccc1	none
O=C(C[C@@H]1CC[C@H](NC(=O)C2CC2)[C@H](CO)O1)NCC1CC1	none (no result: PAX8 inh HTS, CDK5 p35 inh, dFosB act-1)
Cc1ccc(S(=O)(=O)Nc2ccc3c(c2)CC(=O)N([C@H](C)CO)C[C@@H](C)[C@H](CN(C)Cc2ccc(-c4ccccc4)cc2)O3)cc1	dFosB act-1 28 (no result: PAX8 inh HTS) | dFosB act-2 inactive
COc1ccc(Nc2nc(NN)nc(Nc3ccc(OC)cc3)n2)cc1	dFosB act-1 25 | dFosB act-2 inactive
COc1ccccc1CNC(=O)c1cc2ccccc2o1	none
CC(=O)Nc1ccc(NC(=O)c2cc(-c3ccc(C)c(C)c3O)n[nH]2)cc1	dFosB act-1 68 | dFosB act-2 inactive
O=C(C1CC1)N1CCCCN2[C@H](CO)[C@H](c3ccc(-c4cccc(F)c4)cc3)[C@@H]2C1	none (no result: Env fusion inh, CDK5 p35 inh, dFosB act-1)
CC(=O)c1cccc(NC(=O)CC2S/C(=N/N=C/c3cccs3)NC2=O)c1 (stereo not given)	dFosB act-1 40 (no result: Cneo AK release) | dFosB act-2 inactive
Cc1ccccc1-n1nnnc1SCC(=O)NNC(=O)c1ccc(NC(=O)CC#N)cc1	dFosB act-1 47 (no result: Env fusion inh) | dFosB act-2 inactive
O=C(COC(=O)c1ccc2c(c1)C(=O)N(c1cccc3ncccc13)C2=O)c1ccc(Cl)cc1	dFosB act-1 65.0 | dFosB act-2 inactive
